In ChEMBL document CHEMBL1129626, “Cyclic HIV protease inhibitors: synthesis, conformational analysis, P2/P2' structure-activity relationship, and molecular recognition of cyclic ureas” (J Med Chem, 1996):

What was measured:
[1] = biological target: Human immunodeficiency virus type 1 protease (Human immunodeficiency virus 1, UniProt Q72874); experiment: Inhibitory activity against HIV-1 protease
Outline: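 HIV-1 protease Ki from cleavage of a fluorescent peptide substrate, products resolved by HPLC. Inhibitor was tested at four concentrations spanning 0.1–10 000 nM, the range chosen per inhibitor.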

[2] = tested on: Human immunodeficiency virus 1; experiment: Inhibition of viral infection in HIV-1 (RF)-infected MT-2 cells with an oligonucleotide-based sandwich hybridization assay.; type: functional, MT2
Outline: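 Uninfected MT-2 cells were preincubated for 30 min with serial dilutions of compound, then infected with HIV-1 RF and cultured for 3 days at 37 °C, 5% CO2. Lysates were assayed for viral RNA by microtiter oligonucleotide sandwich hybridization.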

[3] = Bioavailability as maximal plasma concentration in rats; type: ADME, organism-based; conditions: rat
Outline: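 Rats (n = 4/group) were given an oral dose of 10 mg/kg in a propylene glycol / poly(ethylene glycol) 400 / water formulation. Cmax is the observed peak plasma concentration after the oral dose. F% is AUC(po)/AUC, with AUC taken from time zero to infinity and normalized for dose.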

[4] = Human immunodeficiency virus 1, MT2

| SMILES | Ki [1] | IC90 [2, 4] | Cmax [3] | IC90 [2] |
| --- | --- | --- | --- | --- |
| O=C1N(Cc2ccc3ccccc3c2)[C@H](Cc2ccccc2)[C@H](O)[C@@H](O)[C@@H](Cc2ccccc2)N1CC1CC1 | 0.0015 µM | 1.3 µM | – | – |
| CCCCCCN1C(=O)N(CCCCCC)[C@H](Cc2ccccc2)[C@H](O)[C@@H](O)[C@H]1Cc1ccccc1 | 0.0046 µM | > 102 µM | – | – |
| COc1ccc(CN2C(=O)N(Cc3ccc(OC)cc3)[C@H](Cc3ccccc3)[C@H](O)[C@@H](O)[C@H]2Cc2ccccc2)cc1 | 0.157 µM | 7.6 µM | – | – |
| O=C1N(Cc2ccc(CO)cc2)[C@H](Cc2ccccc2)[C@H](O)[C@@H](O)[C@@H](Cc2ccccc2)N1Cc1ccc2ccccc2c1 | 0.00093 µM | 0.21 µM | – | – |
| Cc1cccc(CN2C(=O)N(Cc3cccc(C)c3)[C@H](Cc3ccccc3)[C@H](O)[C@@H](O)[C@H]2Cc2ccccc2)c1 | 0.007 µM | 2.4 µM | – | – |
| O=C1N(Cc2cccc(Cl)c2)[C@H](Cc2ccccc2)[C@H](O)[C@@H](O)[C@@H](Cc2ccccc2)N1Cc1cccc(Cl)c1 | 0.00089 µM | 1.3 µM | 300 nM | – |
| CCCCN1C(=O)N(Cc2ccc3ccccc3c2)[C@H](Cc2ccccc2)[C@H](O)[C@@H](O)[C@H]1Cc1ccccc1 | 0.0006 µM | 0.75 µM | – | – |
| O=C1N(Cc2ccccc2Cl)[C@H](Cc2ccccc2)[C@H](O)[C@@H](O)[C@@H](Cc2ccccc2)N1Cc1ccccc1Cl | 0.24 µM | 11.3 µM | – | – |
| O=C1N(Cc2ccc(Br)cc2)[C@H](Cc2ccccc2)[C@H](O)[C@@H](O)[C@@H](Cc2ccccc2)N1Cc1ccc(Br)cc1 | 0.027 µM | 8.1 µM | – | – |
| O=C1N(CC2CCCCC2)[C@H](Cc2ccccc2)[C@H](O)[C@@H](O)[C@@H](Cc2ccccc2)N1CC1CCCCC1 | 0.037 µM | > 96 µM | – | – |
| O=C1N(Cc2cccc(Br)c2)[C@H](Cc2ccccc2)[C@H](O)[C@@H](O)[C@@H](Cc2ccccc2)N1Cc1cccc(Br)c1 | 0.0014 µM | 1.2 µM | – | – |
| O=C1N(CCN2CCOCC2)[C@H](Cc2ccccc2)[C@H](O)[C@@H](O)[C@@H](Cc2ccccc2)N1CCN1CCOCC1 | – | > 91 µM | – | – |
| COc1cccc(CN2C(=O)N(Cc3cccc(OC)c3)[C@H](Cc3ccccc3)[C@H](O)[C@@H](O)[C@H]2Cc2ccccc2)c1 | 0.0016 µM | 1.3 µM | – | – |
| CCCCCN1C(=O)N(CCCCC)[C@H](Cc2ccccc2)[C@H](O)[C@@H](O)[C@H]1Cc1ccccc1 | 0.0016 µM | 1.5 µM | – | – |
| CN1C(=O)N(C)[C@H](Cc2ccccc2)[C@H](O)[C@@H](O)[C@H]1Cc1ccccc1 | 5.7 µM | > 141 µM | – | – |
| CC(C)CN1C(=O)N(CC(C)C)[C@H](Cc2ccccc2)[C@H](O)[C@@H](O)[C@H]1Cc1ccccc1 | 0.049 µM | > 100 µM | – | – |
| O=C1N(Cc2cccc(C(F)(F)F)c2)[C@H](Cc2ccccc2)[C@H](O)[C@@H](O)[C@@H](Cc2ccccc2)N1Cc1cccc(C(F)(F)F)c1 | – | 7.8 µM | – | – |
| C=COCCN1C(=O)N(CCOC=C)[C@H](Cc2ccccc2)[C@H](O)[C@@H](O)[C@H]1Cc1ccccc1 | 0.06 µM | > 107 µM | – | – |
| CCCCN1C(=O)N(CCCC)[C@H](Cc2ccccc2)[C@H](O)[C@@H](O)[C@H]1Cc1ccccc1 | 0.0014 µM | 0.68 µM | – | – |
| CCN1C(=O)N(CC)[C@H](Cc2ccccc2)[C@H](O)[C@@H](O)[C@H]1Cc1ccccc1 | 0.1 µM | > 132 µM | – | – |
| C=CCN1C(=O)N(Cc2ccc3ccccc3c2)[C@H](Cc2ccccc2)[C@H](O)[C@@H](O)[C@H]1Cc1ccccc1 | 0.0014 µM | 0.99 µM | – | – |
| Nc1cccc(CN2C(=O)N(Cc3ccc4ccccc4c3)[C@H](Cc3ccccc3)[C@H](O)[C@@H](O)[C@H]2Cc2ccccc2)c1 | 0.001 µM | 0.084 µM | – | – |
| O=C1N(Cc2ccc(F)cc2)[C@H](Cc2ccccc2)[C@H](O)[C@@H](O)[C@@H](Cc2ccccc2)N1Cc1ccc(F)cc1 | 0.0014 µM | 0.6 µM | 1600 nM | – |
| O=C1N(Cc2ccc(CO)cc2)[C@H](Cc2ccccc2)[C@H](O)[C@@H](O)[C@@H](Cc2ccccc2)N1Cc1ccc(CO)cc1 | 1.65 µM | – | – | 51 µM |
| C#CCN1C(=O)N(CC#C)[C@H](Cc2ccccc2)[C@H](O)[C@@H](O)[C@H]1Cc1ccccc1 | 0.022 µM | 42 µM | – | – |
| O=C1N(Cc2ccc(F)cc2)[C@H](Cc2ccccc2)[C@H](O)[C@@H](O)[C@@H](Cc2ccccc2)N1Cc1ccc2ccccc2c1 | 0.0036 µM | 1.1 µM | – | – |
| COCCN1C(=O)N(CCOC)[C@H](Cc2ccccc2)[C@H](O)[C@@H](O)[C@H]1Cc1ccccc1 | 0.8 µM | > 114 µM | – | – |
| CCCN1C(=O)N(CCC)[C@H](Cc2ccccc2)[C@H](O)[C@@H](O)[C@H]1Cc1ccccc1 | 0.008 µM | 54 µM | – | – |
